pKi: −log10 of the molar value. Active and inactive are the calls of the source. The rule behind the calls is not given here.
Columns and labels:
[1] = Displacement of [125I]-TZDM from amyloid beta 1 to 42 after 2 hrs by gamma counting
Outline: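 Aβ1-42 aggregated at 0.25 mg/mL in pH 7.4 buffer (10 mM sodium phosphate, 1 mM EDTA), 37 °C for 42 h with shaking. Fibrils (28 nM final) mixed with [125I]TZDM and inhibitor (10^-5 to 10^-10 M in EtOH) in PBS (0.2 M, pH 7.4). Incubated 2 h at 37 °C; nonspecific binding taken with 100 nM TZDM. Bound and free separated by vacuum filtration through glass fibre filters, washed with cold PBS containing 10% ethanol, then counted; Ki reported.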

Mus musculus [2] = organism: Mus musculus; assay: Binding affinity to amyloid beta in APP/PS1 transgenic C57 mouse brain at 1 uM after 10 mins by fluorescence assay; assay type: tissue-based
Outline: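 Paraffin-embedded brain sections (10 μm) from APP/PS1 C57 transgenic mouse, deparaffinized through xylene and graded ethanol, then PBS (0.2 M, pH 7.4) 30 min. Sections incubated 10 min with compound (1 μM in 20% ethanol), washed with 50% ethanol and PBS. Confocal fluorescence read at excitation 405 nm, 505 nm long-pass. Plaques confirmed with thioflavin-S (1 μM) on adjacent sections.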

Mus musculus [3] = organism: Mus musculus; assay: Binding affinity to amyloid beta in APP/PS1 transgenic C57 mouse brain cortex at 5 uCi/100 uL after 30 mins by autoradiography; assay type: tissue-based; settings: tested as the 125I-labelled form
Outline: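 Deparaffinized transgenic mouse brain sections incubated 30 min at room temperature with [125I]-labelled tracer (5 μCi/100 μL). Washed with saturated Li2CO3 in 40% EtOH for 3 min, then 40% EtOH for 3 min, then rinsed 30 s in water. Plaques checked afterwards by thioflavin-S (1 μM) fluorescence staining of the same sections.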

pKi [1] | inhibition [1] | Activity (Mus musculus [2]) | Activity (Mus musculus [3]) | SMILES
9.44 | Dose-dependent effect | Active |  | CN(C)c1ccc(/C=C/c2ccc(-c3ccc(Br)s3)s2)cc1
9.66 | Dose-dependent effect |  |  | Brc1ccc(/C=C/c2ccc(-c3ccc(Br)s3)s2)cc1
8.39 | Dose-dependent effect |  |  | Fc1ccc(/C=C/c2ccc(-c3cccs3)s2)cc1
9.13 | Dose-dependent effect |  |  | Clc1ccc(/C=C/c2ccc(-c3cccs3)s2)cc1
9.04 | Dose-dependent effect |  | Active | Ic1ccc(/C=C/c2ccc(-c3cccs3)s2)cc1
8.83 | Dose-dependent effect |  |  | COc1ccc(/C=C/c2ccc(-c3cccs3)s2)cc1
8.96 | Dose-dependent effect |  |  | Clc1ccc(/C=C/c2ccc(-c3ccc(I)s3)s2)cc1
